Measured values as given in ChEMBL document CHEMBL1152788, “Naphthylisopropylamine and N-benzylamphetamine derivatives as monoamine oxidase inhibitors” (Bioorg Med Chem, 2009).
Where a name gives a salt, the structure may show the parent alone.

Tests used:
[1] = molecular target: T1, Amine oxidase [flavin-containing] A (Rattus norvegicus, UniProt P21396); assay: Inhibition of MAOA in rat brain mitochondria
T1 sequence (P21396 whole entry): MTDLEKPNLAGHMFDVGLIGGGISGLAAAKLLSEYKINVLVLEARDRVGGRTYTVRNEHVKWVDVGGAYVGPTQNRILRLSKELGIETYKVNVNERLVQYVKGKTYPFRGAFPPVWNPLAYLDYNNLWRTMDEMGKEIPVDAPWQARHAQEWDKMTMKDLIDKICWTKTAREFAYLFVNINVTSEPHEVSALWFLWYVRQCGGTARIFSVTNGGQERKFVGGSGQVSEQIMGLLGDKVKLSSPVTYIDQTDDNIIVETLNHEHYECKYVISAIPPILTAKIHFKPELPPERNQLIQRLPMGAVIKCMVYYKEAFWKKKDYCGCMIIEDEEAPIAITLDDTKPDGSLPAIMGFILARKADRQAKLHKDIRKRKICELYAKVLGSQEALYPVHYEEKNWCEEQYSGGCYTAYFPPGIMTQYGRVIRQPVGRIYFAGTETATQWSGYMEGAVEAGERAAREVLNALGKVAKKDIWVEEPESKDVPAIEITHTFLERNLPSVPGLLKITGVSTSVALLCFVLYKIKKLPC
Summary of the method: (§1)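 Substrate is 5-HT for MAO-A and DMAPEA for MAO-B. Substrates and their metabolites are measured by HPLC with electrochemical detection. Percent inhibition is taken against enzyme treated the same way without inhibitor and plotted against −log inhibitor concentration to give IC50. Runs are at least two independent experiments, each in triplicate. Ki is from IC50 by Cheng–Prusoff, using the substrate's Km.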

[2] = molecular target: T2, Amine oxidase [flavin-containing] B (Rattus norvegicus, UniProt P19643); assay: Inhibition of MAOB in rat brain mitochondria; summary of the method: as §1
T2 sequence (P19643 whole entry): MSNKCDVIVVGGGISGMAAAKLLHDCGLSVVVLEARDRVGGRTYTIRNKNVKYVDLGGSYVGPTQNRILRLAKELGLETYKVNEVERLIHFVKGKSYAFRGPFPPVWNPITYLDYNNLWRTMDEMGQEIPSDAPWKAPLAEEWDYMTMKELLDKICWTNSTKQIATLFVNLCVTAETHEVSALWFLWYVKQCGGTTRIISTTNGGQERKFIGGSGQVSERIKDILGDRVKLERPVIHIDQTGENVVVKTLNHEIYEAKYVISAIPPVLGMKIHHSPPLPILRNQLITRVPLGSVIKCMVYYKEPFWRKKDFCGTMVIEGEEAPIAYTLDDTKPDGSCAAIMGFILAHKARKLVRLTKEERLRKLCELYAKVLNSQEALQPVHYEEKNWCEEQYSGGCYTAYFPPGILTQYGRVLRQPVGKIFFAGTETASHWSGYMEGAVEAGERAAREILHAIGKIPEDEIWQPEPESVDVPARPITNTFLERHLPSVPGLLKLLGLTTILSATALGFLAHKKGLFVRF

SMILES: CSc1ccc(CC(C)N)cc1 (stereo unspecified) [4-METHYLTHIOAMPHETAMINE]
- Ki [1]: 0.25 µM

SMILES: CC(N)Cc1ccc2ccccc2c1 (stereo unspecified)
- Ki [1]: 0.42 µM
- Ki [2]: > 100 µM

SMILES: CSc1ccc(CC(C)NCc2ccc(O)cc2)cc1 (stereo unspecified)
- Ki [1]: > 100 µM
- Ki [2]: > 100 µM

SMILES: CC(N)Cc1cccc2ccccc12 (stereo unspecified)
- Ki [1]: 5.63 µM
- Ki [2]: > 100 µM

SMILES: CSc1ccc(CC(C)NCc2ccccc2)cc1 (stereo unspecified)
- Ki [1]: > 100 µM
- Ki [2]: > 100 µM

SMILES: CCCOc1ccc2cc(CC(C)N)ccc2c1 (stereo unspecified)
- Ki [1]: 0.68 µM
- Ki [2]: 13.5 µM

SMILES: CC(N)Cc1ccc2cc(OCc3ccccc3)ccc2c1 (stereo unspecified)
- Ki [1]: 3.78 µM
- Ki [2]: 2.56 µM

SMILES: CC(N)Cc1ccc(OCc2ccccc2)cc1 (stereo unspecified)
- Ki [1]: 3.42 µM
- Ki [2]: 0.71 µM

SMILES: CC(N)Cc1ccccc1 (stereo unspecified) [AMPHETAMINE SULFATE]
- Ki [1]: 12.2 µM

SMILES: COc1ccc(CNC(C)Cc2ccc(SC)cc2)cc1 (stereo unspecified)
- Ki [1]: > 100 µM

SMILES: CCOc1ccc(CC(C)N)cc1 (stereo unspecified)
- Ki [1]: 0.22 µM
- Ki [2]: > 100 µM

SMILES: COc1ccc(CC(C)N)cc1 (stereo unspecified) [PARA-METHOXYAMPHETAMINE]
- Ki [1]: 0.25 µM

SMILES: COc1ccc2cc(CC(C)N)ccc2c1 (stereo unspecified)
- Ki [1]: 0.18 µM
- Ki [2]: 16.3 µM

SMILES: CCCCOc1ccc2cc(CC(C)N)ccc2c1 (stereo unspecified)
- Ki [1]: 1.53 µM

SMILES: CCCCOc1ccc2cc(CC(C)NCc3ccccc3)ccc2c1 (stereo unspecified)
- Ki [1]: 14.5 µM
- Ki [2]: 22.2 µM

SMILES: CCOc1ccc2cc(CC(C)N)ccc2c1 (stereo unspecified)
- Ki [1]: 0.45 µM
- Ki [2]: 13.6 µM

SMILES: CCCOc1ccc(CC(C)N)cc1 (stereo unspecified)
- Ki [1]: 0.13 µM
- Ki [2]: > 100 µM

SMILES: CCCCOc1ccc(CNC(C)Cc2ccc(SC)cc2)cc1 (stereo unspecified)
- Ki [1]: 90 µM

SMILES: CSc1ccc2cc(CC(C)N)ccc2c1 (stereo unspecified)
- Ki [1]: 0.5 µM

SMILES: CCCCOc1ccc(CC(C)N)cc1 (stereo unspecified)
- Ki [1]: 0.32 µM
- Ki [2]: > 100 µM

SMILES: COc1ccc2cc(CC(C)NCc3ccccc3)ccc2c1 (stereo unspecified)
- Ki [1]: 6.93 µM
- Ki [2]: 24.7 µM

SMILES: CSc1ccc(CC(C)NCc2ccc(OCc3ccccc3)cc2)cc1 (stereo unspecified)
- Ki [1]: > 100 µM
